# Assay results taken from ChEMBL document CHEMBL5154634, “A Modular Synthetic Route Involving N-Aryl-2-nitrosoaniline Intermediates Leads to a New Series of 3-Substituted Halogenated Phenazine Antibacterial Agents” (J Med Chem, 2021).
# pIC50: −log10 of the molar value.
# Tests used:
# [1] = system: Staphylococcus epidermidis; test: Antibacterial activity against methicillin-resistant Staphylococcus epidermidis ATCC 35984 assessed as bacterial growth inhibition incubated for 16 hrs by broth microdilution susceptibility test; assay type: functional
# Method in brief: (§1)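 CLSI broth microdilution with 11 twofold dilutions (0.05–50 μM). About 10^5 cells per well from a log-phase culture. DMSO vehicle up to 0.5% v/v. At least three independent experiments.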
# [2] = system: Enterococcus faecium; test: Antibacterial activity against vancomycin-resistant Enterococcus faecium ATCC 700221 assessed as bacterial growth inhibition incubated for 16 hrs by broth microdilution susceptibility test; assay type: functional
# Method in brief: (§2)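 CLSI broth microdilution with 11 twofold dilutions (0.05–50 μM). Medium was LB for the staphylococci and BHI for VRE 700221. About 10^5 cells per well from a log-phase culture. […] DMSO vehicle up to 0.5% v/v. At least three independent experiments.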
# [3] = system: Staphylococcus aureus; test: Antibacterial activity against methicillin-resistant Staphylococcus aureus BAA-1707 assessed as bacterial growth inhibition incubated for 16 hrs by broth microdilution susceptibility test; assay type: functional; method in brief: as §1
# [4] = system: Mycobacterium tuberculosis; test: Antibacterial activity against Mycobacterium tuberculosis H37Ra ATCC 25177 assessed as bacterial growth inhibition incubated for 7 days by absorbance based analysis; assay type: functional; details: H37Ra ATCC 25177, 168 h, time 7 day
# Method in brief: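 H37Ra grown 2 weeks in Middlebrook 7H9, then diluted to OD600 0.01. Compounds added in twofold dilutions, final 0.024–50 μM, with 0.5% DMSO and streptomycin as positive control. Incubated 7 days at 37 °C. MIC is the lowest concentration with no growth, with OD600 recorded. At least three independent experiments.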
# [5] = system: Erythrocyte; test: Hemolytic activity against human RBC at 200 uM measured after 1 hr; assay type: toxicity, cell-based
# Method in brief: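 2% hRBCs exposed to compound at 200 μM final, added from DMSO stock, for 1 h at 37 °C. Supernatant OD read at 405 nm. Hemolysis normalized between DMSO (0%) and Triton X (100%); three independent experiments.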
# [6] = system: J774; test: Cytotoxicity against mouse J774 cells assessed as reduction in cell viability […] by Alamar blue assay; assay type: toxicity, cell-based
# [7] = system: Staphylococcus aureus; test: Bactericidal activity against methicillin-resistant Staphylococcus aureus BAA-1707 planktonic cells assessed as planktonic eradication incubated for 24 hrs followed by incubation for overnight in fresh medium by Calgary biofilm device assay; assay type: functional
# Method in brief: (§3)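 Calgary biofilm device. Biofilms grown 24 h at 37 °C in TSB with 0.5% glucose, then challenged 24 h with twofold compound dilutions. 20 μL of challenge medium transferred into fresh TSB with 0.5% glucose and incubated overnight at 37 °C. MBC is the concentration with no visible turbidity. At least three independent experiments.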
# [8] = system: Mycobacterium tuberculosis; test: Antibacterial activity against Mycobacterium tuberculosis CDC1551 assessed as bacterial growth inhibition incubated for 5 days by luminescence based analysis; assay type: functional; details: CDC1551, 120 h, time 5 day
# Method in brief: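 Bioluminescent Mtb-lux CDC1551 reporter grown in Middlebrook 7H9 with 0.05% Tween 80, 10% OADC and kanamycin to OD600 0.4–0.8, then diluted to OD600 0.02. Added to twofold drug dilutions (0.003–200 μM). Incubated 5 days at 37 °C, 5% CO2. Luminescence read against 1% DMSO and 10 μM rifampicin controls to give % growth inhibition. MIC taken from a modified Gompertz fit.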
# [9] = system: Staphylococcus epidermidis; test: Bactericidal activity against methicillin-resistant Staphylococcus epidermidis ATCC 35984 planktonic cells assessed as planktonic eradication incubated for 24 hrs followed by incubation for overnight in fresh medium by Calgary biofilm device assay; assay type: functional; method in brief: as §3
# [10] = system: Staphylococcus aureus; test: Antibacterial activity against methicillin-resistant Staphylococcus aureus BAA-44 assessed as bacterial growth inhibition incubated for 16 hrs by broth microdilution susceptibility test; assay type: functional; method in brief: as §2
# [11] = system: Enterococcus faecalis; test: Antibiofilm activity against Enterococcus faecalis OG1RF ATCC 47077 biofilms assessed as biofilm eradication incubated for 24 hrs followed by incubation for 24 hrs in fresh medium by Calgary biofilm device assay; assay type: functional
# Method in brief: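 Calgary biofilm device. Biofilms grown 24 h at 37 °C in BHI from mid-log culture diluted 1000-fold. Pegs washed and then challenged 24 h with twofold serial dilutions. Pegs moved to fresh BHI for 24 h recovery. MBEC = lowest concentration leaving no turbidity; at least three independent experiments.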
# [12] = system: Enterococcus faecium; test: Antibiofilm activity against methicillin-resistant vancomycin-resistant Enterococcus faecium ATCC 700221 biofilms assessed as biofilm eradication incubated for 24 hrs followed by incubation for 24 hrs in fresh medium by Calgary biofilm device assay; assay type: functional
# Method in brief: (§4)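 Calgary biofilm device. Mid-log culture diluted 1000-fold in TSB with 0.5% glucose; biofilms grown on pegs 24 h at 37 °C. Pegs washed and challenged with twofold compound dilutions for 24 h at 37 °C, then moved to fresh medium for 24 h. MBEC is the lowest concentration leaving wells non-turbid. At least three independent experiments.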
# [13] = system: Enterococcus faecium; test: Bactericidal activity against methicillin-resistant vancomycin-resistant Enterococcus faecium ATCC 700221 planktonic cells assessed as planktonic eradication incubated for 24 hrs followed by incubation for overnight in fresh medium by Calgary biofilm device assay; assay type: functional; method in brief: as §3
# [14] = system: Enterococcus faecalis; test: Antibacterial activity against Enterococcus faecalis OG1RF ATCC 47077 assessed as bacterial growth inhibition incubated for 16 hrs by broth microdilution susceptibility test; assay type: functional
# [15] = system: Staphylococcus aureus; test: Antibiofilm activity against methicillin-resistant Staphylococcus aureus BAA-1707 biofilms assessed as biofilm eradication incubated for 24 hrs followed by incubation for 24 hrs in fresh medium by Calgary biofilm device assay; assay type: functional; method in brief: as §4
# [16] = system: HepG2; test: Cytotoxicity against human HepG2 cells assessed as reduction in cell viability […] by Alamar blue assay; assay type: toxicity, cell-based
# [17] = system: HeLa; test: Cytotoxicity against human HeLa cells assessed as reduction in cell viability incubated for 24 hrs by LDH release assay; assay type: toxicity, cell-based
# Method in brief: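 HeLa cells in DMEM with 10% FBS, treated at 70–80% confluence with 25, 50 and 100 μM for 24 h. LDH in supernatant measured by 30 min reaction at room temperature, then stop solution and absorbance at 490 nm. Controls: 2% Triton X-100 (maximum), medium only, DMSO vehicle. Three independent experiments.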
# [18] = system: Staphylococcus epidermidis; test: Antibiofilm activity against methicillin-resistant Staphylococcus epidermidis ATCC 35984 biofilms assessed as biofilm eradication incubated for 24 hrs followed by incubation for 24 hrs in fresh medium by Calgary biofilm device assay; assay type: functional; method in brief: as §4
# [19] = system: Enterococcus faecalis; test: Bactericidal activity against […] Enterococcus faecalis OG1RF ATCC 47077 planktonic cells assessed as planktonic eradication incubated for 24 hrs followed by incubation for overnight in fresh medium by Calgary biofilm device assay; assay type: functional
# Method in brief: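 Calgary biofilm device in BHI. Biofilms grown 24 h at 37 °C and challenged 24 h with twofold compound dilutions. Challenge medium subcultured 1:10 into fresh BHI overnight at 37 °C. MBC is the concentration with no turbidity. At least three independent experiments.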
SMILES,MIC [1],MIC [2],MIC [3],MIC [10],MIC [14],MBEC [15],other results
Cc1cccc2nc3c(O)cc(Cl)cc3nc12,[…],3.13 µM,–,–,–,–,–
Oc1c(Br)cc(Br)c2nc3cc(Cl)ccc3nc12,–,–,0.1 µM,–,–,–,–
Oc1c(Br)c(Cl)c(Br)c2nc3c(Oc4ccccc4)cccc3nc12,0.2 µM,0.15 µM,–,0.1 µM,0.78 µM,1.56 µM,MIC [4]: 3.13 µM; Activity [5]: 2.6%; pIC50 [6]: < 3.70; MBC [7]: […]; MIC [8]: 3.01 µM; MBC [9]: 1.56 µM; MBEC [11]: 75 µM; MBEC [12]: 0.39 µM; MBC [13]: 0.78 µM; pIC50 [16]: < 3.70; pIC50 [17]: < 4.00
Oc1cc(Cl)cc2nc3ccc(F)cc3nc12,–,–,6.25 µM,–,–,–,–
Oc1cccc2nc3ccccc3nc12,37.5 µM,> 50 µM,50 µM,50 µM,> 50 µM,–,–
Cc1ccc2nc3c(O)cc(Cl)cc3nc2c1C,2.35 µM,3.13 µM,2.35 µM,2.35 µM,12.5 µM,–,–
Oc1c(Br)c(Cl)c(Br)c2nc3ccc(Br)cc3nc12,0.1 µM,0.3 µM,–,1.56 µM,0.78 µM,12.5 µM,Activity [5]: 5.1%; MBC [7]: 12.5 µM; MBEC [18]: 6.25 µM; MBC [9]: 6.25 µM; MBC [13]: 4.69 µM
Oc1cc(Cl)cc2nc3c(Oc4ccccc4)cccc3nc12,3.13 µM,–,3.13 µM,3.13 µM,–,–,–
Cc1cccc2nc3c(O)c(Br)cc(Br)c3nc12,–,–,0.3 µM,–,–,–,–
O=C(O)CN(CCN(CC(=O)O)CC(=O)O)CC(=O)O [EDETIC ACID],–,–,–,125 µM,500 µM,>2000 µM,MBC [19]: > 2000 µM; Activity [5]: <= 1%; MBEC [11]: >2000 µM
CCCCCCCCCC(=O)N[C@@H](Cc1c[nH]c2ccccc12)C(=O)N[C@H](CC(N)=O)C(=O)N[C@@H](CC(=O)O)C(=O)N[C@@H]1C(=O)NCC(=O)N[C@@H](CCCN)C(=O)N[C@@H](CC(=O)O)C(=O)N[C@H](C)C(=O)N[C@@H](CC(=O)O)C(=O)NCC(=O)N[C@H](CO)C(=O)N[C@@H]([C@H](C)CC(=O)O)C(=O)N[C@@H](CC(=O)c2ccccc2N)C(=O)O[C@@H]1C,–,–,–,–,–,>2000 µM,MBEC [12]: 93.8 µM; MBC [13]: 375 µM
